In ChEMBL document CHEMBL1649313, “T-2307 shows efficacy in a murine model of Candida glabrata infection despite in vitro trailing growth phenomena” (2010) one finds MIC, log10cfu and Activity data, which are given here for four compounds.

Calls of active or inactive are those of the source. *1 amine or outer side, *2 acyl side, *3 side chain or, on linkers, in order; H or OH if unused. Where a SMILES comes first, the peptide text is derived from it. Bridges are numbered along the chain shown (N, C = ends). [ ]: non-standard residue; d: D form. The star is where a group is joined. hTyr(3S-OH,4S-OH,3'-OSO3H) = N[C@H](C(=O)O)[C@H](O)[C@@H](O)c1ccc(O)c(OS(=O)(=O)O)c1; Orn(4R-OH,5R-OH) = O=C([C@H](C[C@@H](O)[C@@H](O)N[*:3])N[*:1])[*:2]; Pro(3S-OH,4S-Me) = C[C@H]1CN[C@H](C(=O)O)[C@H]1O; X1 = CCCCCOc1ccc(-c2cc(-c3ccc(C(=O)*)cc3)no2)cc1; Gln(3R-OH) = NC(=O)C[C@@H](O)[C@H](N)C(=O)O; Hyp = O=C(O)[C@@H]1C[C@@H](O)CN1

Assay [1] concerns Nakaseomyces glabratus. Put plainly: Antifungal activity against Candida glabrata ATCC 90030 after 48 hrs by broth microdilution method in presence of 0.2% glucose. Type of assay: functional. To be noted: ATCC 90030, 48 h. The method in brief:
(§1)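 CLSI M27-A3 broth microdilution in RPMI 1640 (pH 7.0, 0.165 M MOPS) with glucose at 2%, 0.2%, 0.1%, 0.05% or 0.02%, or with 0.2% glycerol in place of glucose. Inoculum from 24-h SDA culture at 35°C, final 1 × 10^3 cells/ml. Incubated 48 h. MIC is the lowest concentration giving a prominent turbidity drop; OD600 also read against the growth control.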
A general note: In broth dilution the organism is exposed to a series of concentrations in liquid medium.

For assay [2], the system named is Nakaseomyces glabratus. Put plainly: Antifungal activity against Candida glabrata ATCC 90030 after 48 hrs by broth microdilution method in presence of 0.1% glucose. Type of assay: functional. To be noted: ATCC 90030, 48 h. The gist of the method:
as §1

Assay [3] relates to Nakaseomyces glabratus. As to the kind of experiment: Antifungal activity against Candida glabrata ATCC 90030 after 48 hrs by broth microdilution method in presence of 0.05% glucose. Type of assay: functional. To be noted: ATCC 90030, 48 h. The gist of the method:
as §1

For assay [4], the system named is Nakaseomyces glabratus. As to the kind of experiment: Antifungal activity against Candida glabrata ATCC 90030 infected in ICR mouse assessed as fungal load in kidney at 5 mg/kg/day, sc for 8 days measured on day 8. The class given is functional. To be noted: route subcutaneous. The gist of the method: (§2)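 Four-week-old male SPF ICR mice made neutropenic with cyclophosphamide ip, 200 mg/kg on day −3 and 100 mg/kg on day +1. Infected iv by tail vein with 7.68 × 10^6 CFU from an overnight SDA culture in saline. Dosed sc once daily for 8 days starting 2 h post-infection, 5 mice per group, saline controls. Kidneys harvested on day 8, homogenates plated on SDA with imipenem, 5 days at 35°C, log CFU counted, Dunnett test.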

Assay [5] concerns Nakaseomyces glabratus. Put plainly: Antifungal activity against Candida glabrata ATCC 90030 after 48 hrs by Almar blue assay in presence of 0.2% glucosel. To be noted: ATCC 90030, 48 h.
Assay [6] deals with Nakaseomyces glabratus. As to the kind of experiment: Antifungal activity against Candida glabrata ATCC 90030 after 48 hrs by broth microdilution method in presence of 2% glucose. To be noted: ATCC 90030, 48 h. The class given is functional. The gist of the method: as §1
Assay [7] deals with Nakaseomyces glabratus. As to the kind of experiment: Antifungal activity against Candida glabrata ATCC 90030 infected in ICR mouse assessed as fungal load in kidney at 10 mg/kg/day, sc for 8 days measured on […]. The class given is functional. To be noted: route subcutaneous.
The subject of assay [8] is Nakaseomyces glabratus. Put plainly: Antifungal activity against Candida glabrata ATCC 90030 after 48 hrs by broth microdilution method in presence of 0.2% glycerol. The class given is functional. To be noted: ATCC 90030, 48 h. The method in brief:
as §1

Assay [9] concerns Nakaseomyces glabratus. As to the kind of experiment: Antifungal activity against Candida glabrata ATCC 90030 infected in ICR mouse assessed as fungal load in kidney at 2.5 mg/kg/day, sc for 8 days measured on day 8. Type of assay: functional. To be noted: route subcutaneous. The method in brief: as §2
Assay [10] relates to Nakaseomyces glabratus. Put plainly: Antifungal activity against Candida glabrata ATCC 90030 after 48 hrs by broth microdilution method in presence of 0.02% glucose. The class given is functional. To be noted: ATCC 90030, 48 h. The method in brief: as §1
Assay [11] has as its system Nakaseomyces glabratus. As to the kind of experiment: Antifungal activity against Candida glabrata ATCC 90030 infected in ICR mouse assessed as fungal load in kidney at 0.05 mg/kg/day, sc for 8 days measured on day 8. Type of assay: functional. To be noted: route subcutaneous. The gist of the method: (§3)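 Four-week-old male SPF ICR mice (n=5/group) were made neutropenic with cyclophosphamide 200 mg/kg ip on day −3 and 100 mg/kg on day +1. They were infected iv (tail vein) with 7.68 × 10^6 CFU/mouse in saline. Dosing was sc once daily for 8 days from 2 h post-infection; controls got saline. Day-8 kidney homogenates were plated on SDA with 0.1 mg/ml imipenem, 35°C, 5 days. Result is log CFU/kidneys, Dunnett test versus control.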

In assay [12] the test system is Nakaseomyces glabratus. Put plainly: Antifungal activity against Candida glabrata ATCC 90030 infected in ICR mouse assessed as fungal load in kidney at 0.1 mg/kg/day, sc for 8 days measured on day 8. To be noted: route subcutaneous. Type of assay: functional. The method in brief: as §3
The subject of assay [13] is Nakaseomyces glabratus. Put plainly: Antifungal activity against Candida glabrata ATCC 90030 assessed as growth inhibition at 0.0039 to 0.125 ug/ml after 48 hrs. The class given is functional, organism-based. The method in brief:
(§4)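 Inhibition curve in CLSI M27-A3 microdilution: RPMI 1640 with 0.2% glucose, MOPS-buffered to pH 7.0, final inoculum 1 × 10^3 cells/ml. OD600 was read on a microplate spectrophotometer at 24 h and 48 h. Percent inhibition was calculated relative to the growth-control well.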

The subject of assay [14] is Nakaseomyces glabratus. As to the kind of experiment: Antifungal activity against Candida glabrata ATCC 90030 infected in ICR mouse assessed as fungal load in kidney at 0.025 mg/kg/day, sc for 8 days measured on day 8. The class given is functional. To be noted: route subcutaneous. The method in brief:
as §3

Assay [15] has as its system Nakaseomyces glabratus. Put plainly: Antifungal activity against Candida glabrata ATCC 90030 assessed as growth inhibition at 0.0039 to 0.125 ug/ml after 24 hrs. The class given is functional, organism-based. The gist of the method: as §4
Assay [16] deals with Nakaseomyces glabratus. Put plainly: Antifungal activity against Candida glabrata ATCC 90030 infected in ICR mouse assessed as fungal load in kidney at 0.125 mg/kg/day, sc for 8 days measured on day 8. To be noted: route subcutaneous.
Assay [17] has as its system Nakaseomyces glabratus. Put plainly: Antifungal activity against Candida glabrata ATCC 90030 infected in ICR mouse assessed as fungal load in kidney at 0.5 mg/kg/day, sc for 8 days measured on day 8. To be noted: route subcutaneous.
Assay [18] relates to Nakaseomyces glabratus. As to the kind of experiment: Antifungal activity against Candida glabrata ATCC 90030 after 24 hrs by Almar blue assay in presence of 0.2% glucose. To be noted: ATCC 90030, 24 h.
For assay [19], the system named is Nakaseomyces glabratus. As to the kind of experiment: Antifungal activity against Candida glabrata ATCC 90030 after 24 hrs by broth microdilution method in presence of 0.1% glucose. Type of assay: functional. To be noted: ATCC 90030, 24 h.
Assay [20] deals with Nakaseomyces glabratus. As to the kind of experiment: Antifungal activity against Candida glabrata ATCC 90030 infected in ICR mouse assessed as fungal load in kidney at 0.25 mg/kg/day, sc for 8 days measured on day 8. To be noted: route subcutaneous.
The subject of assay [21] is Nakaseomyces glabratus. Put plainly: Antifungal activity against Candida glabrata ATCC 90030 after 24 hrs by broth microdilution method in presence of 0.2% glucose. The class given is functional. To be noted: ATCC 90030, 24 h.
In assay [22] the test system is Nakaseomyces glabratus. Put plainly: Antifungal activity against Candida glabrata ATCC 90030 after 24 hrs by broth microdilution method in presence of 0.05% glucose. Type of assay: functional. To be noted: ATCC 90030, 24 h.
The subject of assay [23] is Nakaseomyces glabratus. Put plainly: Antifungal activity against Candida glabrata ATCC 90030 after 24 hrs by broth microdilution method in presence of 2% glucose. The class given is functional. To be noted: ATCC 90030, 24 h.
For assay [24], the system named is Nakaseomyces glabratus. Put plainly: Antifungal activity against Candida glabrata ATCC 90030 after 24 hrs by broth microdilution method in presence of 0.02% glucose. Type of assay: functional. To be noted: ATCC 90030, 24 h.

In the case of `OC(Cn1cncn1)(Cn1cncn1)c1ccc(F)cc1F` [FLUCONAZOLE], the MIC (in general, the smallest concentration in the dilution series that meets the test's criterion for growth inhibition) in [1] was 8 µg/mL; in assay [2], 8 µg/mL; in assay [3], 8 µg/mL; in assay [5], 16 µg/mL; in assay [6], 16 µg/mL; in assay [8], 4 µg/mL. In addition, in assay [10], the MIC came out at 4 µg/mL. The log10cfu in assay [4] is given as 5.33; in [7], 4.62; in [9], 4.96.
Turning to `N=C(N)c1ccc(OCCCC2CCN(CCCOc3ccc(C(=N)N)cc3)CC2)cc1`, the MIC in [1] is 0.0039 µg/mL; in assay [2], 0.0039 µg/mL; in [3], 0.001 µg/mL; in assay [6] it was over 0.125 µg/mL; in [8], 0.0005 µg/mL; in [10], 0.001 µg/mL. Moreover, the log10cfu in assay [11] was 4; in assay [12], 3.86; in [14] it was 4.3. For the same compound, the outcome in [13] and in assay [15] was Active.
Turning to `CCCCCOc1ccc(-c2cc(-c3ccc(C(=O)N[C@H]4C[C@@H](O)[C@@H](O)NC(=O)[C@@H]5[C@@H](O)[C@@H](C)CN5C(=O)[C@H]([C@H](O)CC(N)=O)NC(=O)[C@H]([C@H](O)[C@@H](O)c5ccc(O)c(OS(=O)(=O)O)c5)NC(=O)[C@@H]5C[C@@H](O)CN5C(=O)[C@H]([C@@H](C)O)NC4=O)cc3)no2)cc1` [MICAFUNGIN] (X1-[Orn(4R-OH,5R-OH)]T[Hyp][hTyr(3S-OH,4S-OH,3'-OSO3H)][Gln(3R-OH)][Pro(3S-OH,4S-Me)]; lactam 1-C), the log10cfu in assay [16] stood at 5.13; in assay [17] it was 3.59; in assay [20], 5.21. Besides, the MIC in assay [18] was 0.0625 µg/mL; in [19] it was 0.0625 µg/mL; in assay [5], 0.0625 µg/mL; in [21], 0.0625 µg/mL; in [22], 0.0625 µg/mL; in assay [8], 0.125 µg/mL. Further, the MIC in assay [23] is 0.0625 µg/mL; in assay [24] it was 0.125 µg/mL.
Turning to `C[C@@H]1[C@H](O)[C@@H](C)/C=C/C=C/C=C/C=C/C=C/C=C/C=C/[C@H](O[C@@H]2O[C@H](C)[C@@H](O)[C@H](N)[C@@H]2O)C[C@@H]2O[C@](O)(C[C@@H](O)C[C@@H](O)[C@H](O)CC[C@@H](O)C[C@@H](O)CC(=O)O[C@H]1C)C[C@H](O)[C@H]2C(=O)O` [AMPHOTERICIN B], the MIC in assay [1] stood at 2 µg/mL; in assay [2], 2 µg/mL; in assay [3] it was 2 µg/mL; in assay [6] it was 2 µg/mL; in assay [8] it was 1 µg/mL; in [10] it was 2 µg/mL. Besides, the log10cfu stood at 4.61 in [16], 2.93 in assay [17] and 4.53 in [20].
